Assay results taken from ChEMBL document CHEMBL1150156, “Semisynthesis of new sarcophine derivatives with chemopreventive activity” (J Nat Prod, 2002).

Legend:
Raji [1] = test: Inhibition of TPA-induced EBV-early antigen activation in human Raji cells assessed as early antigen induction at 1000 molar ratio relative to TPA; type: cell-based; settings: human gammaherpesvirus 4
Procedure, shortened: (§1)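 EBV early antigen induction is measured in Raji cells (virus nonproducer type) stimulated with TPA at 32 pmol. Sample concentration is expressed as mol ratio/TPA; ×1000 equals 32 nmol/mL. EA induction is expressed as a percentage of the positive (TPA-only) value, set as 100%.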

Raji [2] = test: Inhibition of TPA-induced EBV-early antigen activation in human Raji cells assessed as early antigen induction at 10 molar ratio relative to TPA; settings: human gammaherpesvirus 4
[3] = Cytotoxicity against human Raji cells assessed as cell viability at 10 molar ratio; type: cell-based; settings: read-out: Activity
Procedure, shortened: (§2)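 Raji cells (EBV nonproducer type) serve as indicator cells in the TPA-induced EBV-EA activation assay. Sample is dosed as a mol ratio to TPA, with TPA at 32 pmol; ×1000 corresponds to 32 nmol/mL sample. Viability of the indicator cells is reported as a percentage.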

Raji [4] = test: Inhibition of TPA-induced EBV-early antigen activation in human Raji cells assessed as early antigen induction at 100 molar ratio relative to TPA; type: cell-based; settings: human gammaherpesvirus 4; procedure, shortened: as §1
[5] = Cytotoxicity against human Raji cells assessed as cell viability at 500 molar ratio; type: cell-based; settings: read-out: Activity; procedure, shortened: as §2
[6] = Cytotoxicity against human Raji cells assessed as cell viability at 100 molar ratio; type: cell-based; settings: read-out: Activity; procedure, shortened: as §2
[7] = Cytotoxicity against human Raji cells assessed as cell viability at 1000 molar ratio; type: cell-based; settings: read-out: Activity; procedure, shortened: as §2
Raji [8] = test: Inhibition of TPA-induced EBV-early antigen activation in human Raji cells assessed as early antigen induction at 500 molar ratio relative to TPA; type: cell-based; settings: human gammaherpesvirus 4; procedure, shortened: as §1

Compound	EBV early antigen induction (% of TPA-only control) (Raji [1])	EBV early antigen induction relative to TPA (Raji [2])	viability at 10 molar ratio [3]	EBV early antigen induction (% of TPA-only control) (Raji [4])	viability at 500 molar ratio [5]	viability at 100 molar ratio [6]	viability at 1000 molar ratio [7]	EBV early antigen induction (% of TPA control) (Raji [8])
C/C(CO)=C1\CC/C(C)=C/CC[C@]2(C)O[C@H]2CC/C(C)=C/[C@@H]1O	9.6%	94.1%	> 80%	75.5%	> 80%	> 80%	60%	57.3%
CC1=C2CC/C(C=O)=C/CC[C@]3(C)O[C@H]3CC/C(C)=C/[C@@H]2OC1=O	12.7%	96%	> 80%	81.3%	> 80%	> 80%	60%	60.8%
C/C1=C\C=C(\[C@@](C)(O)CO)CC/C(C=O)=C/CC[C@]2(C)O[C@H]2CC1	3.6%	90.6%	> 80%	71.3%	> 80%	> 80%	60%	52.4%
CC1=C2C[C@H](O)/C(C)=C/CC[C@]3(C)O[C@H]3CC/C(C)=C/[C@@H]2OC1=O	14.2%	100%	> 80%	81.3%	> 80%	> 80%	60%	62.8%
C/C1=C\C=C(\[C@@](C)(O)CO)C[C@H](O)/C(C)=C/CC[C@]2(C)O[C@H]2CC1	5.9%	93.8%	> 80%	74.6%	> 80%	> 80%	60%	55.8%
CC1=C2CC/C(C)=C/CC[C@]3(C)O[C@H]3CC/C(C)=C/[C@@H]2OC1=O [SARCOPHINE]	19.6%	100%	> 80%	84%	> 80%	> 80%	60%	67.5%
C/C1=C\C=C(\[C@@](C)(O)CO)C[C@@H](O)/C(C)=C/CC[C@]2(C)O[C@H]2CC1	5.7%	92.6%	> 80%	72.9%	> 80%	> 80%	60%	54.2%
C/C1=C\C=C(\[C@@](C)(O)CO)CC(=O)/C(C)=C/CC[C@]2(C)O[C@H]2CC1	8.3%	94%	> 80%	75.1%	> 80%	> 80%	60%	56.7%
C/C1=C\C=C(\C(C)C)[C@@H](O)C/C(C)=C/CC/C(C)=C/CC1	11.7%	97.3%	> 80%	79.1%	> 80%	> 80%	50%	60.4%
